FLuc inhib CS: inhibits firefly luciferase, flagging false hits in luciferase inhibition screens; P08659; ATPLite firefly luciferase biochemical luminescence, 10 min; inhibition, % at 10 µM; 200,000 compounds, 1.5% hits;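 active means inhibition above about 50% when tested at 10 µM, limit read from the data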
Target sequence (P08659 whole entry, looked up): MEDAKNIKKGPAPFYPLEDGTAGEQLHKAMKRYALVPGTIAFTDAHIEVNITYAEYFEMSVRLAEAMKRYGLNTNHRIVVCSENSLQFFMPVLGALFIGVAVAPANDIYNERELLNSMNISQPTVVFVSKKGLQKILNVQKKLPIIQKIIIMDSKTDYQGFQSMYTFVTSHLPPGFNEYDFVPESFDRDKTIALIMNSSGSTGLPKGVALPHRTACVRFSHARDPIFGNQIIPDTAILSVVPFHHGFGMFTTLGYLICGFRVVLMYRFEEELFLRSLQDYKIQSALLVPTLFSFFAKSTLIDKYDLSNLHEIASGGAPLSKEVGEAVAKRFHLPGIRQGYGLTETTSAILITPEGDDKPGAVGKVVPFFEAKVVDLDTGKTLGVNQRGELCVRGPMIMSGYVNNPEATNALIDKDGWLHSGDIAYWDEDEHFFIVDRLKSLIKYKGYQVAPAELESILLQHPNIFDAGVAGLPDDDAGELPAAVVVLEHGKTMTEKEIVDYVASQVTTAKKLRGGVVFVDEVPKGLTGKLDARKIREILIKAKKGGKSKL
iPSC survival up: hiPSC single-cell survival enhancement; ATPlite luminescence; 100% = ROCK inhibitor wells, 0% = DMSO; survival enhancement, % at 20 µM; AID 602274; 360,000 compounds, 0.044% hits; in the data active means survival enhancement above about 18%;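 further: cells exposed to compounds for 16 hours before the ATP read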
TRAIL sens C8: caspase-8 TRAIL sensitization; NB7+C8 cells + TRAIL, ATPlite viability luminescence; inhibition (viability loss, TRAIL sensitization), % at 10 µM; 360,000 compounds, 1% hits; AID 624354;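 active means compounds causing at least 50% loss of cell viability in the single-dose screen, relative to plate controls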
PPC-1+TRAIL kill: PPC-1 cancer cell killing with TRAIL present; 220,000 compounds, 0.41% hits; PPC-1 cells + TRAIL, ATPLite viability luminescence; cell killing (% activity), % at 4 µM or 5 µM; AID 1443;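 active means cell killing above 50% in the first pass at 4 µM, then a duplicate retest at 5 µM averaging 50% or more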
FLuc act counter: affects firefly luciferase, flagging false hits in luciferase stimulation screens. P08659. ATPlite luciferase biochemical, luminescence, 10 min; 0 = ATP-free wells, 1 = DMSO control. activation factor at 10 µM. 200,000 tested, under 10 active;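 active means luciferase activation factor, scaled between plate controls, of at least 2 with compound at 10 µM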
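System: luciferase plus luciferin reagent, cell-free; medium: PBS as buffer for the ATP substrate; dosing: test compounds dosed from 2 mM stocks in 100% DMSO; timing: 10 min post-reagent at room temperature; measured by: luminescence measurement of luciferase light output; evaluation: luciferase activation, seen as luminescence increase over controls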
beta cell repl: MIN6 beta-cell proliferation induction. MIN6 cells proliferation, ATPlite luminescence, 48 h; cells starved in 0.2% serum; 100% = growth in 10% serum. proliferation, % at 10 µM. 330,000 compounds, 0.29% hits;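 active means compounds whose signal lies at least 3.5 SD above the mean of all wells on their plate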
Numbers stand for hits; 0 = inactive; - = no result shown; ! = not active in a repeat. An excerpt weighted towards active compounds, which were near 1.8% of everything screened.

SMILES	FLuc inhib CS	iPSC survival up	TRAIL sens C8	PPC-1+TRAIL kill	FLuc act counter	beta cell repl
C/C(=N\OC(=O)c1ccc(F)cc1)c1nccs1	87.4	0	0	0	0	0
Oc1ccc(/C=C/c2cc(O)cc(O)c2)cc1	80	0	0	0	0	0
COc1ccc(/C(N)=N/OC(=O)c2c(-c3ccccc3Cl)noc2C)cc1OC	-	0	93	-	-	0
c1cn2c(-c3ccoc3)cncc2n1	-	0	0	-	-	-
Cc1ccc(NC(=O)OCc2cccs2)cc1	-	-	-	-	-	0
O=C(NC(=S)Nc1nc2ccccc2s1)c1ccco1	80	0	77	0	0	0
O=C(CC[C@H]1O[C@@H](n2ccc(=O)[nH]c2=O)[C@H](O)[C@@H]1O)N[C@H](Cc1ccccc1)C(=O)NCC1CCCCC1	-	0	0	-	-	-
COc1cccc(/C=C/C(=O)OCC(=O)NCCCc2ccccc2)c1OC	-	0	0	-	-	0
O=C(Cc1coc2cc(O)ccc12)NNC(=O)c1cccs1	-	0	0	-	-	0
O=C(O)CN1C(=O)/C(=C/C=C/c2ccccc2)SC1=S	79	0	0	0	0	0
Cc1sc(-c2ccccn2)nc1OC(=O)c1ccc(Cl)c(Cl)c1	0	19	0	0	0	0
COC(=O)c1nn(-c2ccc(-c3ccccc3)cc2)cc1O	80	0	58	0	0	0
Oc1ccc(-c2cn3ccccc3n2)cc1	-	0	62.6	0	-	0
O=C(NNc1nc(=O)c2cccnc2s1)c1ccccc1O	0	0	53	0	0	0
COc1ccc2oc(C(=O)Nc3nnc(C)s3)c(C)c2c1	-	0	70	-	-	0
COc1ccc2oc(-c3ccco3)cc(=O)c2c1	59	0	0	0	0	0
O=C(NCCc1ccccc1)c1nccc2ccccc12	-	0	0	-	-	0
CCOc1ccc(/C=N/NC(=O)c2cc3ccccc3cc2OC)cc1	-	0	0	-	-	0
COc1ccc(-c2ccc3c(c2)C2CC3CCN2)cc1 (centres undefined)	-	0	0	-	-	-
O=C1CC(c2ccc3c(c2)OCO3)Sc2nc3ccccc3n21 (centres undefined)	69	0	0	0	0	0
CCN(CC)c1ccc(/C=C2/C(=O)c3ccc(C(=O)O)cc3C2=O)cc1	92	0	0	0	0	-
Cc1ccc(-c2ccc(SCC(=O)NC3CCCC3)nn2)cc1	-	0	0	-	-	0
Cc1ccc2nc(NC(=S)NC(=O)c3cccs3)sc2c1	90	0	79	0	0	0
Cc1cc2c(NC3CCCCC3)ncnc2s1	-	0	0	-	-	0
CN(CCO)c1cc(Sc2nc3ccccc3s2)c2nonc2c1[N+](=O)[O-]	0	0	60	0	0	0
SMILES	FLuc inhib CS	iPSC survival up	TRAIL sens C8	PPC-1+TRAIL kill	FLuc act counter	beta cell repl
COc1ccc(-c2ccc3c(c2)S(=O)(=O)c2cccc(C(=O)NCCOc4ccccc4Cl)c2C3=O)cc1OC	-	0	76.2	-	-	0
O=C(c1ccccc1)N1CCN(CC(O)COCC2CC=CCC2)CC1 (centres undefined)	0	0	0	0	0	0
Oc1ccc(C=NN=Cc2ccco2)c(O)c1	-	0	0	-	-	-
N/C(=N\OC(=O)c1cccc(Br)c1)c1ccc(Br)cc1	0	0	59	0	0	0
COc1cc(OC)c2c(=O)cc(-c3ccccc3)oc2c1	58.0	0	0	0	0	0
CCN(C(=O)CSc1nnc(-c2ccccc2Cl)n1N)c1c(N)n(Cc2ccccc2)c(=O)[nH]c1=O	-	0	0	-	-	-
CN(C)CC(CCC(CN(C)C)C(=O)c1ccccc1)C(=O)c1ccccc1 (centres undefined)	-	0	0	52	-	-
CCc1ccc(C(=O)Cn2ncc(Cl)c(Cl)c2=O)cc1	0	0	97	0	0	0
Cc1ccc(/C=C/C(=O)c2c(C)nc3ccccn23)cc1	54	0	0	0	0	0
Cc1ccc(-c2nc(-c3cccnc3)no2)c(C)c1	65	0	0	0	0	0
O=C(NCCN1CCC(n2c(=O)[nH]c3ccccc32)CC1)c1cc(F)cc(F)c1	-	0	0	-	-	-
O=C(Cn1cc(COc2ccc3ccc(=O)oc3c2)nn1)c1ccc(O)cc1	-	0	0	-	-	-
CCC(COC)Oc1cc(NCc2ccccc2)c2ncn(C(C)C)c2c1 (centres undefined)	-	0	58	-	-	0
O=C(CNC(=O)OCc1ccccc1)Nc1ccc(F)cc1	-	0	0	-	-	0
COc1cccc(N2C(N)=NC(N)=NC2(C)C)c1	0	0	85	0	0	0
N#C/C(=C\c1ccc([N+](=O)[O-])o1)c1nc2ccccc2[nH]1	0	-	-	0	0	0
COc1ccc(OC)c(Cc2nnc(CCC(=O)NCc3ccc(C)s3)o2)c1	0	0	0	-	0	0
C=CCOC1=CS(=O)(=O)N(Cc2ccc(Br)cc2)c2ccc(Br)cc21	-	0	0	-	-	-
O=C(O)c1ccc(/C=C/c2nc3ccccc3c(=O)[nH]2)cc1	-	0	0	-	-	0
CC(=O)OCCN(C)c1cc(SC(C)C)c2nonc2c1[N+](=O)[O-]	0	0	0	0	0	0
COc1ccc(NS(=O)(=O)c2ccc3c(c2)NC(=O)C(C)S3)cc1 (centres undefined)	-	0	0	-	-	0
COc1ccc2cc3cc(C(=O)NC4CC4)sc3nc2c1	-	0	77	-	-	0
COc1ccc2c(c1)CC/C(=C\C=C\c1ccccc1OC)C2=O	52	0	0	0	0	0
COc1cc(-c2nc(-c3ccccn3)no2)cc(OC)c1OC	0	0	0	0	0	0
COc1ccc(/C=N/Nc2nc(N3CCCC3)nc(N3CCCC3)n2)cc1	0	0	0	0	0	-
SMILES	FLuc inhib CS	iPSC survival up	TRAIL sens C8	PPC-1+TRAIL kill	FLuc act counter	beta cell repl
Nc1nnnn1-c1cccc([N+](=O)[O-])c1	-	0	0	-	-	-
COc1ccc(NS(=O)(=O)c2cccc(C(=O)NNC(=O)CNC(=O)c3ccccc3)c2)cc1	-	0	0	-	-	0
CCN(CC)c1ccc(C=Nc2ccc(N(C)C)cc2)c(O)c1	0	0	0	0	0	0
O=C(NCc1cccnc1)/C(=C\c1ccc(-c2ccc(Cl)c(Cl)c2)o1)S(=O)(=O)c1ccccc1	0	0	93	0	0	-
CCN1CCN(Cc2ccc(NC(=O)c3ccc(C)c(/C=C/c4cnc(Nc5cc(N6CCNCC6)nc(C)n5)cn4)c3)cc2C(F)(F)F)CC1	-	0	63!	-	-	0
O=C(Nc1ccncc1)c1c(F)c(F)c(F)c(F)c1F	-	44	0	-	-	0
Cc1cc(C)cc(OCC(=O)O/N=C(\N)c2ccccc2Cl)c1	-	0	0	0	-	0
CCCCCCCCCCCCCCCC(O)C[N+](C)(C)CCO (centres undefined)	-	0	92	-	-	-
CC(=O)c1ccc(OC2(C)CCN(Cc3ccc4c(c3)OCCO4)C2)cc1 (centres undefined)	-	0	0	-	-	-
